This note sets out measurements from ChEMBL document CHEMBL3526049 (Drug Metab Dispos, 2012).

Common to all, as to details: in vivo
The subject of series [1] is Rattus norvegicus. The experiment in a line: Ratio of AUC (0 to 4 hrs) for metabolite to AUC (0 to 4 hrs) for parent compound in MRP2 knockout Sprague-Dawley rat at 10 mg/kg, po by LC-MS/MS analysis. Further details: dose 10 mg/kg, route oral. Format: ADME, organism-based.
Series [2] deals with Rattus norvegicus. The experiment in a line: Ratio of AUC (0 to 4 hrs) for metabolite to AUC (0 to 4 hrs) for parent compound in wild-type Sprague-Dawley rat at 10 mg/kg, po by LC-MS/MS analysis. The series is classed as ADME, organism-based. Further details: dose 10 mg/kg, route oral.
Series [3] has as its system Rattus norvegicus. The experiment in a line: Ratio of AUC (0 to 4 hrs) for metabolite to AUC (0 to 4 hrs) for parent compound in BCRP knockout Sprague-Dawley rat at 10 mg/kg, po by LC-MS/MS analysis. Format: ADME, organism-based. Set-up: dose 10 mg/kg, route oral.
Series [4] concerns Rattus norvegicus. The experiment in a line: Cmax in BCRP knockout Sprague-Dawley rat treated with loperamide at 10 mg/kg, po by LC-MS/MS analysis. Set-up: dose 10 mg/kg, route oral. The series is classed as ADME, organism-based. Summed up:
(§1)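 Male Sprague-Dawley rats (knockout or wild type matched for age and weight), femoral artery and vein cannulated, at least 2 days recovery. Crossover design: IV bolus 1 mg/kg on day 0 (saline with 0.2 M equivalents HCl), oral gavage 10 mg/kg on day 3 (water with 0.2 M equivalents HCl). Arterial plasma sampled to 24 h (Mdr1a oral arm to 4 h). Analysed by LC-MS/MS and noncompartmental analysis.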

Series [5] has as its system Rattus norvegicus. The experiment in a line: AUC (infinity) in MRP2 knockout Sprague-Dawley rat treated with loperamide at 10 mg/kg, po by LC-MS/MS analysis. Format: ADME, organism-based, Plasma. Further details: time infinity, dose 10 mg/kg, route oral. Summed up: as §1
Series [6] relates to Rattus norvegicus. The experiment in a line: Cmax in MRP2 knockout Sprague-Dawley rat treated with loperamide at 10 mg/kg, po by LC-MS/MS analysis. The series is classed as ADME, organism-based. Set-up: dose 10 mg/kg, route oral. Summed up: as §1
Series [7] relates to Rattus norvegicus. The experiment in a line: Cmax in wild-type Sprague-Dawley rat treated with loperamide at 10 mg/kg, po by LC-MS/MS analysis. Set-up: dose 10 mg/kg, route oral. The series is classed as ADME, organism-based. Summed up:
as §1

Series [8] concerns Rattus norvegicus. The experiment in a line: AUC (0 to 4 hrs) in MDR1A knockout Sprague-Dawley rat treated with loperamide at 10 mg/kg, po by LC-MS/MS analysis. Further details: time < 4 hr, dose 10 mg/kg, route oral. The series is classed as ADME, organism-based, Plasma.
For series [9], the system named is Rattus norvegicus. The experiment in a line: AUC (infinity) in wild-type Sprague-Dawley rat treated with loperamide at 10 mg/kg, po by LC-MS/MS analysis. The series is classed as ADME, organism-based, Plasma. Set-up: time infinity, dose 10 mg/kg, route oral. An outline of the steps: as §1
Series [10] deals with Rattus norvegicus. The series can be described thus: Ratio of AUC (0 to 4 hrs) for metabolite to AUC (0 to 4 hrs) for parent compound in MDR1A knockout Sprague-Dawley rat at 10 mg/kg, po by LC-MS/MS analysis. The series is classed as ADME, organism-based. Set-up: dose 10 mg/kg, route oral.
In series [11] the test system is Rattus norvegicus. The experiment in a line: AUC (0 to 4 hrs) in wild-type Sprague-Dawley rat treated with loperamide at 10 mg/kg, po by LC-MS/MS analysis. Format: ADME, organism-based, Plasma. Further details: time < 4 hr, dose 10 mg/kg, route oral.
The subject of series [12] is Rattus norvegicus. The series can be described thus: AUC (infinity) in BCRP knockout Sprague-Dawley rat treated with loperamide at 10 mg/kg, po by LC-MS/MS analysis. Format: ADME, organism-based, Plasma. Set-up: time infinity, dose 10 mg/kg, route oral. An outline of the steps:
as §1

Series [13] has as its system Rattus norvegicus. The series can be described thus: Cmax in MDR1A knockout Sprague-Dawley rat treated with loperamide at 10 mg/kg, po by LC-MS/MS analysis. Format: ADME, organism-based. Further details: dose 10 mg/kg, route oral. Summed up: as §1

In the case of `CNC(=O)C(CCN1CCC(O)(c2ccc(Cl)cc2)CC1)(c1ccccc1)c1ccccc1`, the “Ratio AUC” value is recorded as 3.5 with Rattus norvegicus [1], 2.3 in the series with Rattus norvegicus [2], 3.3 in the series on Rattus norvegicus [3] and 1 with Rattus norvegicus [10]. Besides, the Cmax in the series with Rattus norvegicus [4] was found to be 150 ng.Eq/ml; in the series on Rattus norvegicus [6], 109 ng.Eq/ml; in the series with Rattus norvegicus [7], 158 ng.Eq/ml; with Rattus norvegicus [13], 193 ng.Eq/ml. Further, the AUC in the series on Rattus norvegicus [5] came to 3658 ng.Eq/ml; in the series on Rattus norvegicus [8], 635 ng.Eq.hr/ml; in the series with Rattus norvegicus [9], 1875 ng.Eq.hr/ml; in the series with Rattus norvegicus [11], 427 ng.Eq.hr/ml; in the series with Rattus norvegicus [12], 3256 ng.Eq.hr/ml.
